Sampled rows, rich in hits. Any-hit rate of the full collection: about 2.9%.
PGC1a acetyl inh – lowers PGC1a acetylation signal in U2OS cells. inhibition, % at 15.6 µM. AlphaScreen anti-acetyl-lysine; with virally co-expressed GCN5 acetyltransferase. 350,000 tested, 0.17% active;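 active = every replicate shows inhibition of at least 40%; inconclusive = mean inhibition at least 40% but some replicate below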;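 note: 0% = neutral control wells and 100% = positive control wells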
S100A4 inh HTS – inhibitors of human S100A4 binding to myosin IIA peptide | P26447 | S100A4/TAMRA-MyoIIA peptide fluorescence polarization | inhibition, % at 10.7 µM | 360,000 tested, 0.14% active | AID 652163;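 active = mean inhibition of at least 70% across replicates, with every replicate also reaching that level; inconclusive = mean inhibition reaches 70% but some replicates fall short; inactive = mean inhibition below 70%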
Target sequence (P26447 whole entry, looked up): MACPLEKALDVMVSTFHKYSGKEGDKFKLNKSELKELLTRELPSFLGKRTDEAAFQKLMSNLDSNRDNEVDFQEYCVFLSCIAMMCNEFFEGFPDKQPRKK
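Assay system: human S100A4 monomer with TAMRA-labelled myosin IIA peptide / Buffer or medium: Calcium-containing HEPES buffer, pH 7.2 / Reagent: TAMRA-labelled myosin IIA heavy-chain peptide probe, 5 nM / Compound: one dose per compound / Timing: polarization read 5 min after assay mix addition, stable 5–60 min / Benchmarks: neutral control DMSO, positive control TFP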
SIRT5 block – inhibitors of human sirtuin-5 desuccinylase; inhibition, % at 15 µM; 330,000 tested, 1.1% active; AID 652115; Q9NXA8; Purified SirT5, succinyl-peptide AMC, trypsin-coupled fluorescence; in the data active = inhibition above about 15%; inconclusive = no clear call, values can overlap the other calls
Target sequence (Q9NXA8 whole entry, looked up): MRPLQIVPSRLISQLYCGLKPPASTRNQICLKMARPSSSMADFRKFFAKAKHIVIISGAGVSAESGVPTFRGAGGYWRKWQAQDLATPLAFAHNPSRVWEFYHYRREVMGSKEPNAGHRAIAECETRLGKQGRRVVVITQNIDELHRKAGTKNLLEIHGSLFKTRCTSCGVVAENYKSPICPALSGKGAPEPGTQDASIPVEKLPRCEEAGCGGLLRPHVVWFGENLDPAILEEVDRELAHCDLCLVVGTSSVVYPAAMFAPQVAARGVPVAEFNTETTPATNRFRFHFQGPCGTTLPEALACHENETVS
Statin myotox sup – suppressors of simvastatin-induced myotoxicity in C2C12 myotubes; 330,000 tested, 0.78% active; rescue of ATP level, % at 7.49 µM; ATP luminescence, 48 h; scaled: DMSO 0, geranylgeraniol control 100;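 active = mean ATP rescue above about 67%, or every replicate alone reaching that limit, limit read from the data, passing the limit was not always enough; inconclusive = no clear call, values can overlap the other calls; inactive = mean under the limit and some replicate under it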;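 note: myotubes were challenged with 10 µM simvastatin during compound exposure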
DENV2 CPE – inhibitors of DENV2 cytopathic effect | CPE inhibition, % at 9.99 µM | AID 651640 | DENV2-infected cells, cytopathic effect rescue, plate reader | 350,000 tested, 1.7% active; in the data active = CPE inhibition above about 20%, passing the limit was not always enough; inconclusive = no clear call, values can overlap the other calls; tested in BHK-21 cells;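 note: 0% = median of neutral control wells and 100% = median of positive control wells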
* = called active by the depositor; ? = inconclusive; . = no result shown.

SMILES | PGC1a acetyl inh | S100A4 inh HTS | SIRT5 block | Statin myotox sup | DENV2 CPE
C[C@H]1CN([C@@H](C)CO)C(=O)CCCn2nncc2CO[C@@H]1CN(C)S(=O)(=O)c1ccccc1F | -2 | -2 | -3 | 7 | 70*
c1ccc2c(C[C@@H]3CNCCN3CCCCC3CCCCC3)cccc2c1 | 7 | -3 | -2 | -4 | 24*
Cc1noc(C)c1COc1cccc(C(=O)Nc2ccccc2)c1 | -15 | -7 | 0 | 1 | 8
COc1ccc(C#Cc2ccc3c(c2)[C@@H]2[C@@H](CCN2S(=O)(=O)c2ccccc2C)[C@@H](CO)N3)cc1 | 5 | 1 | 3 | -2 | 6
C[C@@H]1CN([C@@H](C)CO)C(=O)c2cc(C#Cc3cccc(F)c3)cnc2O[C@@H]1CN(C)C(=O)C1CCC1 | -1 | 9 | 1 | 16 | 87*
Nc1ccc2oc(-c3ccccc3Cl)cc(=O)c2c1O | . | -1 | . | 29 | 105*
COCC(=O)N1C[C@H](C)[C@H](OC)CN(C)C(=O)c2ccc(NC(=O)c3ccccc3)cc2OC[C@H]1C | 1 | -3 | 2 | 7 | 5
C[C@H]1CN([C@@H](C)CO)S(=O)(=O)c2ccc(C#Cc3ccc(F)cc3)cc2O[C@@H]1CN(C)S(=O)(=O)c1ccc(F)cc1 | 11 | -1 | 24* | 48 | 4
O=C(NCC[C@@H]1CC[C@@H](NS(=O)(=O)c2ccc(F)cc2)[C@H](CO)O1)Nc1ccc(Cl)cc1 | -10 | -13 | 1 | 1 | -11
N#Cc1cccc(-c2ccc([C@@H]3[C@H](CO)N4CCCCN(C(=O)Nc5ccc(F)cc5)C[C@@H]34)cc2)c1 | 1 | . | . | . | 26*
COc1ccc2[nH]c3c(c2c1)CCN1C(=O)CC[C@H]31 | -17 | 4 | 0 | . | 6
O=C(Nc1ccc(F)cc1)N1CCCCN2[C@@H](CO)[C@H](c3ccc(C#Cc4ccccn4)cc3)[C@@H]2C1 | 1 | -10 | 0 | . | -2
CC(C)CNS(=O)(=O)c1cc(C(=O)O)c(Cl)cc1Cl | 8 | 6 | . | . | 3
CCN1C(=NCCc2c[nH]c3ccccc23)N[C@@H](c2ccccc2)[C@H](C(=O)OC)[C@H]1C | 4 | 2 | . | 0 | 27*
C=C(C)C1CC=C(C)/C(=N/NC(=O)c2ccc(NC(=O)CC)cc2)C1 (stereo unspecified) | 7 | -2 | 0 | 119* | .
COCC#Cc1ccc2c(c1)O[C@@H](CN(C)C(=O)Nc1ccccc1F)[C@@H](C)CN([C@@H](C)CO)S2(=O)=O | -2 | -2 | 2 | 17 | 9
C[C@H](CO)N1C[C@H](C)[C@@H](CN(C)Cc2ccc(Oc3ccccc3)cc2)Oc2c(NC(=O)c3ccc(-c4nccs4)cc3)cccc2C1=O | -3 | 3 | 16* | -26 | -1
C[C@H](CO)N1C[C@H](C)[C@@H](CN(C)C(=O)Nc2cc(F)ccc2F)Oc2cc(/C=C/c3ccccc3)ccc2S1(=O)=O | -16 | -3 | 21* | -58 | 0
C[C@H]1CN([C@@H](C)CO)S(=O)(=O)c2ccc(C#Cc3ccncc3)cc2O[C@H]1CN(C)C | -1 | -13 | 4 | 14 | 19
CC(Sc1nnnn1-c1ccc(O)cc1)C(=O)NC1CCCCC1C (stereo unspecified) | . | 4 | 1 | 14 | 34*
C[C@H]1CCCCO[C@@H](CN(C)Cc2ccc(C(F)(F)F)cc2)[C@@H](C)CN([C@@H](C)CO)C(=O)c2cc(NC(=O)CCC(F)(F)F)ccc2O1 | 7 | -2 | 16* | 19 | -6
CNC[C@H]1Oc2ccc(NS(=O)(=O)c3ccccc3)cc2C(=O)N([C@@H](C)CO)C[C@H]1C | 11 | -14 | -4 | -2 | 15
C[C@H]1CN([C@@H](C)CO)S(=O)(=O)c2ccc(-c3cccc(F)c3)cc2O[C@H]1CN(C)C(=O)Nc1cc(F)ccc1F | . | -11 | . | 16 | -1
C[C@H]1CCCCO[C@H](CN(C)C(=O)Nc2ccc(C(F)(F)F)cc2)[C@@H](C)CN([C@@H](C)CO)C(=O)c2cc(NC(=O)C3CCCCC3)ccc2O1 | 21 | -3 | 3 | -124 | 87*
CO[C@H](CN(C)C(=O)c1cnccn1)[C@H](C)CN([C@H](C)CO)S(=O)(=O)c1ccc(F)cc1 | 2 | -1 | . | 5 | ?
SMILES | PGC1a acetyl inh | S100A4 inh HTS | SIRT5 block | Statin myotox sup | DENV2 CPE
CC1CCc2sc(C(=O)NN=C3CCCC3)cc2C1 (stereo unspecified) | 0 | -9 | -3 | -5 | 52*
Clc1ccc(C=Cc2ccccn2)c(Cl)c1 | 8 | 1 | -3 | -5 | 38*
CC(CCc1ccc(O)cc1)NC(c1ccccc1)c1ccc(Cl)cc1 (stereo unspecified) | -2 | -3 | . | 20 | 55*
COc1ccccc1C#Cc1ccc([C@@H]2[C@H]3CN(C(=O)C4CCCC4)CCCCN3[C@H]2CO)cc1 | -18 | 2 | 13 | . | -1
COc1ccc(C(C)(O)c2nc(-c3ccccc3)cs2)cc1 (stereo unspecified) | -4 | -4 | . | -23 | -4
O=C(Nc1ccc(S(=O)(=O)NC2=NCCCCC2)cc1)c1ccc(C(F)(F)F)cc1 | . | -2 | -3 | . | 2
Fc1ccc(-c2nc3ccc(Cl)cn3c2Cc2ccsc2)cc1 | -2 | 38 | 28* | -5 | -12
Cc1ccc([C@@H]2CC=C(C(=O)O)[C@H](c3ccc(Cl)cc3)N2S(=O)(=O)c2ccc(C)cc2)cc1 | -5 | -2 | 4 | -18 | -2
CCOC(=O)C(NC(=O)Nc1ccc(Cl)cn1)(Oc1ccc(F)cc1)C(F)(F)F (stereo unspecified) | 17 | 2 | 3 | 11 | 78*
COc1ccc(NC(=O)Nc2cccc3c2O[C@@H](CN(C)C(=O)Nc2ccccc2)[C@H](C)CN([C@H](C)CO)C3=O)cc1 | 14 | 3 | -7 | 19 | 36*
Cc1ccc(S(=O)(=O)Nc2ccc3c(c2)C(=O)N([C@@H](C)CO)C[C@@H](C)[C@@H](CN(C)C(=O)c2ccncc2)OCCCC[C@H](C)O3)cc1 | -13 | . | . | -34 | -6
COCC#Cc1cnc2c(c1)C(=O)N([C@H](C)CO)C[C@@H](C)[C@H](CN(C)S(=O)(=O)c1ccccc1)O2 | 5 | 7 | -2 | 1 | 7
C[C@@H]1CCCCO[C@@H](CN(C)CC2CC2)[C@@H](C)CN([C@H](C)CO)C(=O)c2cc(NS(=O)(=O)c3ccc(Cl)cc3)ccc2O1 | 7 | 2 | -1 | . | 48*
N#Cc1cccc(-c2ccc([C@H]3[C@@H](CO)N4CCCCN(S(=O)(=O)c5ccccc5)C[C@H]34)cc2)c1 | -4 | -17 | 18* | -51 | 4
O=C(Nc1ccc(Cl)cc1)N[C@H]1CC[C@H](CCNS(=O)(=O)c2ccccc2F)O[C@H]1CO | 1 | -16 | -3 | -1 | -1
CCOC(=O)N1CCC(NS(=O)(=O)c2ccc3c(c2)CCN3C(C)=O)CC1 | 0 | . | . | 24 | .

Screens as filed in PubChem BioAssay.
